PMC5028280 (Neuropharmacology, 2016)
Read-outs that look alike come from different tables or passages of the source.

Legend:
5-HT2B [1] = biological target: T1, 5-HT2B (Homo sapiens, UniProt P41595); assay: NIMH PDSP secondary binding assay, 5-HT2B
5-HT6 = 5-HT6 (Homo sapiens, UniProt P50406); assay: NIMH PDSP secondary binding assay, 5-HT6; settings: read-out: 5-HT6 binding affinity Ki; mean of 3 replications
5-HT2B [2] = biological target: T1, 5-HT2B; assay: 5-HT2B antagonism functional assay; assay type: cell-based
hERG = hERG (Homo sapiens, UniProt Q12809); assay: hERG channel assay; assay type: cell-based
male ICR mice [3] = assay: Functional observational battery; assay type: in vivo, mouse; settings: i.v.; for FOB Home cage activity: doses with significant differences vs vehicle: CNS Activity domain, ↓ decrease vs vehicle, N = 6/dose; for FOB Muscle tone: doses with significant differences vs vehicle / FOB Posture: doses with significant differences vs vehicle / FOB Forelimb placing: doses with significant differences vs vehicle / FOB Gait: doses with significant differences vs vehicle: Muscle tone/Equilibrium domain; for FOB Approach response: doses with significant differences vs vehicle / FOB Startle response: doses with significant differences vs vehicle: Sensorimotor Reactivity domain
Outline: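 Male ICR mice, each given one dose only, n=6 per dose; housed at 20–22°C on a 12-h light/dark cycle with food ad libitum. Approach and startle after observer interference were scored as categorical measures. Each compound's vehicle group was pooled into one vehicle group, and each dose was compared with it. Tests: Fisher's exact (categorical), Kruskal-Wallis (ordinal), one-way ANOVA (continuous).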

GABA: PBR = GABA: PBR (Rattus norvegicus, UniProt P16257); assay: NIMH PDSP secondary binding assay, PBR; set-up: species or system human
male ICR mice [4] = assay: FOB, cannabinoid receptor antagonism of 3 mg/kg JWH-018 effects; assay type: in vivo, mouse
male C57/Bl6J mice [5] = assay: Drug discrimination, mice trained to discriminate 0.3 mg/kg JWH-018 from vehicle; assay type: in vivo, mouse; settings: for Response rates compared to vehicle: 1 mg/kg JWH-018, 10 mg/kg THC, JWH-073 across the dose range tested; for Substitution for the 0.3 mg/kg JWH-018 training dose: percentage of responses on JWH-018-associated lever; for Substitution for the 0.3 mg/kg JWH-018 training dose / ED50 for substitution for the 0.3 mg/kg JWH-018 training dose: i.p.; for Fold less potent than JWH-018 in JWH-018 discrimination: from ED50 values; for ED50 for substitution for the 0.3 mg/kg JWH-018 training dose: 30 min before session
5-HT2C = biological target: T2, 5-HT2C (Homo sapiens, UniProt P28335); assay: NIMH PDSP secondary binding assay, 5-HT2C; settings: read-out: 5-HT2C binding affinity Ki; mean of 3 replications
T2 sequence (P28335 33-458): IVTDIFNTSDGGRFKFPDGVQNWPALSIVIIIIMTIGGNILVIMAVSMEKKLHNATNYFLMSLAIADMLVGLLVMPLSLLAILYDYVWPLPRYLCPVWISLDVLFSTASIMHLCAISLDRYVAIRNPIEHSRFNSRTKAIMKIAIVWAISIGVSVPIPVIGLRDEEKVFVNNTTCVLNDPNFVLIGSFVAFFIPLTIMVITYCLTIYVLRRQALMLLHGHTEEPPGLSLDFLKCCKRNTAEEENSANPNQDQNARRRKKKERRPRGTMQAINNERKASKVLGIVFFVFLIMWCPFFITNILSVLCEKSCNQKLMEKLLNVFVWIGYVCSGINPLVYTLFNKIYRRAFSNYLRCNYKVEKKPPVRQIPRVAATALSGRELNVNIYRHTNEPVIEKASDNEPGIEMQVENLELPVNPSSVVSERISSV

[6] = Urinary metabolite identification; assay type: in vivo, mouse; settings: II = glucuronic acid conjugate; X = identified
male C57/Bl6J mice [7] = assay: Drug discrimination, mice trained to discriminate 5.6 mg/kg THC from vehicle; assay type: in vivo, mouse
[8] = read-out: 5-HT2B binding affinity Ki, mean of 3 replications
[9] = read-out: 5-HT2B Antagonism IC50, mean of 3 replicates
[10] = inhibition of hERG channels, mean of 3 replicates
[11] = read-out: hERG Channels EC50, inhibition of hERG channels, mean of 3 replicates
[12] = CNS Excitability domain, ↑ increase vs vehicle, ---- no significant effect
[13] = categorical, ---- no significant effect
[14] = Autonomic Effects domain, categorical, ---- no significant effect

T1 sequence (P41595 whole entry): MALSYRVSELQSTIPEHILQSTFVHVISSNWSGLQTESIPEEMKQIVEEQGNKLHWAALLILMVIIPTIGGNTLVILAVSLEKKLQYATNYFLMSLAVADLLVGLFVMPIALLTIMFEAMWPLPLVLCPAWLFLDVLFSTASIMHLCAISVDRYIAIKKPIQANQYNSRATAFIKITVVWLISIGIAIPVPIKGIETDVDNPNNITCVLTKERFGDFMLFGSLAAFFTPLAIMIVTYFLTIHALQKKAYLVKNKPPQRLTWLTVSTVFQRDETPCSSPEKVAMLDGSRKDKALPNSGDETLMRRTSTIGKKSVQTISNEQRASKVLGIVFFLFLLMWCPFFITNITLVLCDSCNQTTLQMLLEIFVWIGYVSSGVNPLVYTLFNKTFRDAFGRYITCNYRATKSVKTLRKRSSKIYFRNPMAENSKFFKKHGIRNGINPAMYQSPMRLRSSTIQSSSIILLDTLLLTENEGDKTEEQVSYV
Chain of hERG (Q12809 whole entry, the tested form may be a part): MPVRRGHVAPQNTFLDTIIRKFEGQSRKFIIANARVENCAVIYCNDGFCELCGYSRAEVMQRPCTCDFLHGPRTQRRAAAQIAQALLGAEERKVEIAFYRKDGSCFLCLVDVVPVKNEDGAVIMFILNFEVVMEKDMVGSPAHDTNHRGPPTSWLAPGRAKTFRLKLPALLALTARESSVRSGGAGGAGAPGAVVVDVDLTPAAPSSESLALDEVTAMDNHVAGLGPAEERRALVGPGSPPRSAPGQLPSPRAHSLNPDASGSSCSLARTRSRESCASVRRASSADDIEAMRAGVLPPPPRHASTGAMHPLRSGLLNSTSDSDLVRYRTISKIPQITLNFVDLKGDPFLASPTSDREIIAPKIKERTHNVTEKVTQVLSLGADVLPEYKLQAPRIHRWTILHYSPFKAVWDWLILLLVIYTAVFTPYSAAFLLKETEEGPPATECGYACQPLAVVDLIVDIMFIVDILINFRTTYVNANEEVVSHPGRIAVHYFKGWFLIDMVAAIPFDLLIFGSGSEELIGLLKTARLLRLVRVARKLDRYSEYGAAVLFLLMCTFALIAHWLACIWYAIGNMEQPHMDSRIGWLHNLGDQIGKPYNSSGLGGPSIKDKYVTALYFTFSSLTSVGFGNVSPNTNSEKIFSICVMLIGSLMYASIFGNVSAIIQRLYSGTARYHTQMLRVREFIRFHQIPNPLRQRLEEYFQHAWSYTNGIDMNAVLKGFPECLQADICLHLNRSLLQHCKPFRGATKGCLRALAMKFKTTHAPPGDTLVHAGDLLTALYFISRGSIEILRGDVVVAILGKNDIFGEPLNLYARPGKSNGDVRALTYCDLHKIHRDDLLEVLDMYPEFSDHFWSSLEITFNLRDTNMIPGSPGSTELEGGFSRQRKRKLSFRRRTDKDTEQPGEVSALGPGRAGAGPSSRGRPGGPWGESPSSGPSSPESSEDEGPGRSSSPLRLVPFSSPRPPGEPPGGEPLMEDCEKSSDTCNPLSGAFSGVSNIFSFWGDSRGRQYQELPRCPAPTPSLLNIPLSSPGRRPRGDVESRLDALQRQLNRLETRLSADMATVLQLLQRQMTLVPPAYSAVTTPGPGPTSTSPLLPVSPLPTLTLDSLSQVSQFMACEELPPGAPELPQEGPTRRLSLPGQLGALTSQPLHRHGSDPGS
Chain of GABA: PBR (P16257 whole entry): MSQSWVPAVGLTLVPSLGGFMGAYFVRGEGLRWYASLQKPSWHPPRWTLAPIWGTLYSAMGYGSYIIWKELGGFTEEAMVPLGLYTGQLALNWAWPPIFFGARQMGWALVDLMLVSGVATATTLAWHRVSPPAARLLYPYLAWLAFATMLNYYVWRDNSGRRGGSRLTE
Chain of 5-HT6 (P50406 whole entry): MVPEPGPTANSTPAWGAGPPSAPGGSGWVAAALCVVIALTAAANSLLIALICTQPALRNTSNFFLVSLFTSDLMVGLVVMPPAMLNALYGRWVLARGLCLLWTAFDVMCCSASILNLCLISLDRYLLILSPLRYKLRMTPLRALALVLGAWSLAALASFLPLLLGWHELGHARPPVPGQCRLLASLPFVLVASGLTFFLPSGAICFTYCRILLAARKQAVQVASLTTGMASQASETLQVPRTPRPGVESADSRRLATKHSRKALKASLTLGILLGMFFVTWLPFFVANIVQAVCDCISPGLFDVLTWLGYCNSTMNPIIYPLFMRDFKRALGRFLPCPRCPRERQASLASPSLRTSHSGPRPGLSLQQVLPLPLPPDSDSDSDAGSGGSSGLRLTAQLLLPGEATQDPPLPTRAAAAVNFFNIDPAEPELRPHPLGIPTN

Row | Compound | Ki (5-HT2B [1]; [8]) [µM] | 5-HT2B Antagonism Emax (5-HT2B [2]; mean of 3 replicates) [%] | IC50 (5-HT2B [2]; [9]) [µM] | hERG Channels Emax (hERG; [10]) | EC50 (hERG; [11]) [µM] | FOB Home cage activity: doses with significant differences vs vehicle (male ICR mice [3]) | FOB Tonus: doses with significant differences vs vehicle (male ICR mice [3]; [12]) | FOB Muscle tone: doses with significant differences vs vehicle (male ICR mice [3]; [13]) | FOB Posture: doses with significant differences vs vehicle (male ICR mice [3]; [13]) | FOB Approach response: doses with significant differences vs vehicle (male ICR mice [3]; [13]) | FOB Tail elevation: doses with significant differences vs vehicle (male ICR mice [3]; [12]) | FOB Forelimb placing: doses with significant differences vs vehicle (male ICR mice [3]; [13]) | FOB Gait: doses with significant differences vs vehicle (male ICR mice [3]; [13]) | FOB Startle response: doses with significant differences vs vehicle (male ICR mice [3]; [13]) | Response rates compared to vehicle (male C57/Bl6J mice [5]) | Substitution for the 0.3 mg/kg JWH-018 training dose (male C57/Bl6J mice [5]) | also measured
1 | O=C(c1cccc2ccccc12)c1cn(CCCCCF)c2ccccc12 [AM-2201] | 0.192 | 100 | 23.9 | 70% | 3.35 | ↓ (0.03-1) mg/kg | ↑ (0.3-1) mg/kg | (0.1-1) mg/kg | (0.03-1) mg/kg | (0.1-1) mg/kg |  |  |  |  |  |  | Ki (5-HT6): 0.693 µM
2 | CCCCCn1cc(C(=O)c2cccc3ccccc23)c2ccccc21 [JWH-018, 1-pentyl-3-(1-naphthoyl)indole] |  |  |  | Full efficacy |  | ↓ (0.1-3) mg/kg | ↑ (1) mg/kg | (0.1-3) mg/kg | (0.1-3) mg/kg | (0.3-3) mg/kg | ↑ (1) mg/kg | (3) mg/kg | (0.1-3) mg/kg | (3) mg/kg | significantly decreased response rates | fully and dose-dependently substituted | Ki (5-HT2B [1]): 0.316 µM; Ki (GABA: PBR): 0.673 µM; IC50 (5-HT2B [2]): 33.2 µM; Emax (5-HT2B [2]; read-out: 5-HT2B Antagonism Emax): 100%; EC50 (hERG): 236 µM; Emax (hERG; human, stably transfected cell line expressing hERG channels): 100%; FOB Clonus: doses with significant differences vs vehicle (male ICR mice [3]; [12]): ↑ (0.3) mg/kg; Muscle tone in FOB antagonism study (male ICR mice [4]; 3 mg/kg JWH-018 i.v. alone, or co-administration of 3 mg/kg rimonabant i.p.): Hypertonia; Responding on the JWH-018-associated lever at the training dose (male C57/Bl6J mice [5]; 0.3 mg/kg JWH-018): > 85%
3 | CCCCn1cc(C(=O)c2cccc3ccccc23)c2ccccc21 [JWH-073] | 0.184 | 100 | 19.3 | 59% | 9.71 | ↓ (0.3-3) mg/kg |  | (1-3) mg/kg | (1-3) mg/kg | (1-3) mg/kg | ↑ (1) mg/kg | (0.3) mg/kg | (0.3-3) mg/kg | (3) mg/kg | significant decreases were not observed | fully and dose-dependently substituted | Fold less potent than JWH-018 in JWH-018 discrimination (male C57/Bl6J mice [5]): about 5 fold; ED50 for substitution for the 0.3 mg/kg JWH-018 training dose (male C57/Bl6J mice [5]): 2.11 µmol/kg
4 | CCCCCn1cc(C(=O)c2ccc(OC)c3ccccc23)c2ccccc21 [JWH-081] |  |  |  | lacked efficacy |  | ↓ (0.1-1) mg/kg |  | (0.3) mg/kg | (0.3-1) mg/kg | (1) mg/kg |  |  | (0.3-1) mg/kg | (1) mg/kg |  |  | 5-HT2B Antagonism IC50 (5-HT2B [2]; mean of 3 replicates): Not active; hERG Channels EC50 (hERG; [10]): Not active
5 | CCCCCn1cc(C(=O)Cc2ccccc2)c2ccccc21 [JWH-167] | 1.25 | 100 | 47.7 | 81% | 13.8 | ↓ (3-30) mg/kg | ↑ (10) mg/kg | (3-30) mg/kg | (1-30) mg/kg | (3-30) mg/kg |  | (10-30) mg/kg | (3-30) mg/kg | (3-30) mg/kg |  |  | Ki (5-HT2C): 4.82 µM; FOB Exophthalmus: doses with significant differences vs vehicle (male ICR mice [3]; [14]): (1) mg/kg; FOB Piloerection: doses with significant differences vs vehicle (male ICR mice [3]; [14]): (10-30) mg/kg
6 | CCCCCn1cc(C(=O)c2ccc(CC)c3ccccc23)c2ccccc21 [JWH-210] |  | 100 | 2870 | lacked efficacy |  | ↓ (0.1-3) mg/kg |  | (0.3-3) mg/kg | (0.1-3) mg/kg |  |  |  | (0.1-3) mg/kg | (0.3-3) mg/kg |  |  | hERG Channels EC50 (hERG; [10]): Not active; FOB Exophthalmus: doses with significant differences vs vehicle (male ICR mice [3]; [14]): (0.3) mg/kg; Monohydroxylation metabolite in urine, phase II [6]: no monohydroxyl glucuronide was observed
7 | CCCCCc1cc(O)c2c(c1)OC(C)(C)[C@@H]1CCC(C)=C[C@@H]21 [THC, Δ^9-tetrahydrocannabinol, reference compound] | 0.765 |  |  |  |  | ↓ (0.3-10) mg/kg |  |  | (3-10) mg/kg |  | ↑ (3) mg/kg |  |  |  | significantly decreased response rates | fully and dose-dependently substituted | Fold less potent than JWH-018 in JWH-018 discrimination (male C57/Bl6J mice [5]): ~10 fold; ED50 for substitution for the 0.3 mg/kg JWH-018 training dose (male C57/Bl6J mice [5]): 4.08 µmol/kg
8 | CN1CCN2c3ccccc3Cc3ccccc3C2C1 (centres unmarked) [mianserin] |  |  |  |  |  |  |  |  |  |  |  |  |  |  |  | failed to substitute for or antagonize | Responding on the JWH-018 lever, 3 mg/kg mianserin co-administered with 0.3 mg/kg JWH-018 (male C57/Bl6J mice [5]; compared to 0.3 mg/kg JWH-018 alone): significantly decreased; Responding on the JWH-018 lever, 3 mg/kg mianserin (plus vehicle) (male C57/Bl6J mice [5]; compared to vehicle alone): significantly increased; Substitution of the JWH-018 training dose (0.3 mg/kg), mianserin at doses up 1 mg/kg (male C57/Bl6J mice [5]; mianserin plus 0.3 mg/kg JWH-018): not altered; Overall response rate, mianserin 1 and 3 mg/kg administered with JWH-018 (male C57/Bl6J mice [5]; mouse, in vivo): significantly suppressed; Percentage of THC-lever responding, mianserin 0.1, 0.3, and 3 mg/kg (male C57/Bl6J mice [7]; co-administered with either vehicle or 5.6 mg/kg THC): did not alter this pattern; Percentage of THC-lever responding, 1 mg/kg mianserin plus 5.6 mg/kg THC (male C57/Bl6J mice [7]; compared to 5.6 mg/kg THC alone): significantly lower; Substitution for THC in mice trained to discriminate THC (male C57/Bl6J mice [7]; mianserin tested alone, i.p.): did not substitute; Overall responding on both levers (response rate), 3 mg/kg mianserin (male C57/Bl6J mice [7]; with vehicle or THC): significantly suppressed
9 | Cc1c(C(=O)NN2CCCCC2)nn(-c2ccc(Cl)cc2Cl)c1-c1ccc(Cl)cc1 [rimonabant] |  |  |  |  |  |  |  |  |  |  |  |  |  |  |  |  | Response rates in antagonism tests (male C57/Bl6J mice [5]; 3 mg/kg antagonist with vehicle or 0.3 mg/kg JWH-018): significantly decreased
10 | SR144528 [reference compound] |  |  |  |  |  |  |  |  |  |  |  |  |  |  |  |  | FOB selected measures, antagonist 3 mg/kg i.p. plus vehicle (male ICR mice [4]; rimonabant/vehicle and SR144528/vehicle groups, all mice): Normal responses
